Gli-Sufu antag: antagonists of Gli-Sufu signaling. Sufu-KO-LIGHT fibroblasts, Gli luciferase reporter luminescence. inhibition, % at 5 µM. actives 0.74% (n = 340,000). AID 588413;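 active = inhibition above about 55%, limit read from the data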;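 also: 0% = DMSO-treated cells and 100% = wells with medium but no cells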
NR2E3 ag-1: agonists of human nuclear receptor NR2E3. GST-NR2E3/biotin-RetCOR TR-FRET, 1536-well. AID 2300. inhibition of corepressor binding, % at 4.78 µM. actives 0.12% (n = 320,000);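 active = percent inhibition above the cutoff of mean plus 3 SD of all tested compounds, set per screening campaign, cut at about 20% in these data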;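 also: 0% = DMSO wells and 100% = biotin wells as full block of FRET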
Target sequence (Q9Y5X4 whole entry, looked up): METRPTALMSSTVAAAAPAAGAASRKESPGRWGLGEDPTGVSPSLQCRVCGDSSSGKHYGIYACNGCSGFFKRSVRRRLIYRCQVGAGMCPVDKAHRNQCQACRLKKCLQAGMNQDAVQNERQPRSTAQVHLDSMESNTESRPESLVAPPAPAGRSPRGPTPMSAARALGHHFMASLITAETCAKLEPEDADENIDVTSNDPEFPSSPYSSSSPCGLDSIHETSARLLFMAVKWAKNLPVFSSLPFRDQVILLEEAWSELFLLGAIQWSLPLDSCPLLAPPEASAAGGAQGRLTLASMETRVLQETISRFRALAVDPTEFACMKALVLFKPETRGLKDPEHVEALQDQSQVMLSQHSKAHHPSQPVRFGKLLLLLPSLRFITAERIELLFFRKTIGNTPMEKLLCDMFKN
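Material – GST-tagged NR2E3 plus biotinylated RetCOR corepressor · Quantity – NR2E3 fusion 1.35 nM · Times – 5 h incubation at 4 °C · Medium – pH 7.5 Tris-based buffer · Technique – TR-FRET, Eu(K)-anti-GST donor, streptavidin-D2 acceptor, ex 340, em 617/671 nm · Benchmarks – high control biotin, low control 0.6% DMSO · Format – 1536-well plates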
GalR3 antag: human GalR3 antagonism; O60755; HEK293 GalR3-CNG cAMP membrane potential fluorescence; galR3 body fused to GalR1 C-terminus; inhibition, % at 3 µM; actives 0.44% (n = 360,000); AID 651719;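 active = inhibition above the screen-wide average plus 3 SD, cut at about 13% in these data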;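 also: forskolin and galanin both at EC90 stimulate the cells; cAMP rise reported by CNG channel membrane potential dye signal; 0% = forskolin plus galanin with DMSO and 100% = forskolin alone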
Jurkat NFkB inh: lowers PMA/ionomycin-induced NF-kB signal in Jurkat cells. inhibition, % at 4 µM. AID 435003. actives 0.53% (n = 330,000). PMA/ionomycin-induced NF-kB luciferase reporter, luminescence; in the data active = inhibition above about 50%
697 NFkB inh: inhibitors of the PMA/ionomycin-induced NF-kB reporter in 697 B cells. inhibition, % at 4 µM. AID 435022. 697 B-cell NF-kB luciferase reporter, 16 h. actives 0.33% (n = 330,000); in the data active = inhibition above about 35%
NR2E3 ag-2: human photoreceptor-specific nuclear receptor agonism | Q9Y5X4 | CHO-S Gal4-NCOR/VP16-NR2E3 two-hybrid, luciferase | inhibition of corepressor binding, % at 3.98 µM | actives 0.35% (n = 360,000) | AID 602229;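 active = inhibition above the mean of all tested compounds plus 3 SD, cut at about 70% in these data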;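 also: 0% = DMSO with NR2E3 transfected cells and 100% = cells lacking NR2E3 construct; higher means lower luciferase signal from less NR2E3 corepressor binding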
697 NFkB conf: lowers PMA/ionomycin-induced NF-kB signal in 697 B cells. 697 B-cell NF-kB luciferase, 16 h. AID 449746. inhibition, % at 4 µM. shares compounds with 697 NFkB inh. actives 35% (n = 2,000); in the data active = inhibition mostly above about 28%, no sharp cut-off; inactive = mostly below about 22%
Gli antag conf: confirmation of Gli-SUFU pathway antagonists. shares compounds with Gli-Sufu antag. Sufu-KO-LIGHT cells, Gli luciferase reporter, luminescence. inhibition, % at 5 µM. actives 40% (n = 2,500);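 active = mean inhibition at 5 µM reaching about 45%, limit read from the data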;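 also: plate controls were DMSO-treated cells for no effect and wells lacking cells for full effect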
Gli cytotox: cytotoxic in Gli-SUFU antagonist counter-screen; shares compounds with Gli-Sufu antag; Sufu-KO-LIGHT cells cytotoxicity, ATP luminescence; cytotoxicity, % at 5 µM; actives 32% (n = 2,500);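 active = mean cytotoxicity at 5 µM above about 25%, limit read from the data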;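 also: cells exposed to compound overnight for roughly 16 to 18 hours; plate controls were DMSO wells with cells for no effect and medium without cells for full effect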
Wnt3a counter: inhibits Wnt3a reporter, counter-screen for Gli-SUFU antagonists | AID 651995 | Wnt-LIGHT cells, Wnt3a-driven luciferase reporter, luminescence | inhibition, % at 6.25 µM | shares compounds with Gli-Sufu antag | actives 20% (n = 2,500);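 active = mean inhibition above about 25%, limit read from the data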
NR2E3 ag conf: confirmation of human NR2E3 agonists; inhibition, % at 3.98 µM; CHO-S mammalian two-hybrid NR2E3-NCOR, luciferase luminescence; actives 51% (n = 2,300); shares compounds with NR2E3 ag-2;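 active = average inhibition above a cutoff equal to the mean inhibition of all tested compounds plus one SD, cut at about 70% in these data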;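 also: 0% = DMSO in NR2E3 cells and 100% = DMSO in cells lacking NR2E3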
VP16 counter: reduces GAL4-VP16 reporter signal in NR2E3 counterscreen; inhibition, % at 3.98 µM; CHO-S GAL4-VP16 luciferase reporter, luminescence; actives 29% (n = 2,300); shares compounds with NR2E3 ag-2;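 active = mean inhibition above a cutoff equal to the average over all tested compounds plus one standard deviation, cut at about 70% in these data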;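 also: luciferase from a UAS reporter driven by GAL4-VP16 transactivation; 0% = DMSO with VP16-transfected cells and 100% = DMSO with cells lacking VP16; higher means less reporter light so more repression of VP16 activity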
The depositor's hits bear a star; i = inactive; x = no result shown. Compounds with a hit are over-represented: about 1.8% of the library has one in this group of screens.

SMILES | Gli-Sufu antag | NR2E3 ag-1 | GalR3 antag | Jurkat NFkB inh | 697 NFkB inh | NR2E3 ag-2 | 697 NFkB conf | NR2E3 ag conf | VP16 counter | others
Cc1cc(C)c(C#N)c(SCc2nnc(-c3ccccc3)o2)n1 | 70.0* | -2.8 | -2.4 | 28.5 | -361.7 | 88.2* | -46.7 | 72.6* | 37.9 | Gli antag conf=82.7*;Gli cytotox=34.7*;Wnt3a counter=96.2*
CCOc1ccc(NC(=O)c2ccc(OC)cc2)cc1 | -63.7 | 2.4 | 3.5 | -39.1 | -35.5 | -47.6 | x | x | x
CC1Cc2ccccc2N1S(=O)(=O)c1cccc(C(=O)N2CCN(c3ncccn3)CC2)c1 (configuration not stated) | 8.8 | 0.7 | -0.7 | -39.7 | i | 20.6 | i | x | x
O=C(Cc1coc2ccc3ccccc3c12)Nc1nnc(C2CC2)s1 | -2.2 | 0.9 | -4.3 | -36.0 | i | -28.4 | -413.8 | x | x
CCCNC(=O)CSCc1nc(-c2ccc(SC)cc2)oc1C | 24.0 | 1.1 | -4.8 | -11.2 | 48.3* | 82.2* | 42.2* | 77.9* | 78.8*
O=C(NC1CCCCC1)OC[C@@H]1CSCCS(=O)(=O)N1 | x | x | -4.3 | x | x | x | x | x | x
COC(=O)Oc1ccc(/C=C/C(=O)OC(C)C)cc1OC(=O)OC | 53.3 | 2.1 | 8.3 | 23.6 | -148.2 | 2.0 | x | x | x | Gli antag conf=28.7;Gli cytotox=23.5;Wnt3a counter=-6.0
O=C(Nc1cccc(S(=O)(=O)Nc2ccc(Cl)cc2)c1)c1ccc(Cl)nc1 | 68.5* | 6.6 | 72.6* | 41.3 | 56.9* | 73.6* | 53.3* | 58.9 | 76.2* | Gli antag conf=64.1*;Gli cytotox=38.9*;Wnt3a counter=23.4
C[C@H](CO)N1C[C@H](C)[C@H](CN(C)C(=O)Nc2cccc(F)c2)Oc2cc(Br)ccc2S1(=O)=O | x | x | -7.5 | x | x | x | x | x | x
Cc1ccc(C(=O)Nc2sc(C)c(-c3ccccc3)c2C(N)=O)cc1[N+](=O)[O-] | 65.9* | 0.8 | -3.7 | -19.9 | -415.1 | 54.4 | -98.7 | 56.5 | 16.1
CCOc1ccc(-c2nc(CSCC(=O)NCC3CCCO3)c(C)o2)cc1 (configuration not stated) | 88.7* | 0.6 | -2.2 | 9.0 | 87.9* | 104.4* | 19.5 | 92.5* | 87.2* | Gli antag conf=88.5*;Gli cytotox=7.7;Wnt3a counter=24.8
O=S(=O)(c1cccc(-c2cn3cccnc3n2)c1)N1CCCCCC1 | 3.9 | -0.5 | -2.8 | -0.1 | 10.9 | -18.8 | x | x | x
CC(C)(C)c1ccc(-n2ncc3c2CCCC3NC(=O)CN2CCCCC2=O)cc1 (configuration not stated) | 19.2 | -5.4 | 0.5 | -2.6 | -16.0 | 58.5 | x | 14.9 | 39.4
Cc1nc2c(-c3ccccc3)cnn2c(N)c1-c1ccccc1 | 55.8* | x | -7.9 | -96.7 | -428.3 | 74.3* | -247.7 | 54.6 | -5.9
Cc1ccc(NC(=O)O/N=C/c2c(C)nn(C(C)(C)C)c2C)cc1Cl | 46.0 | 3.6 | -3.4 | 13.7 | 62.9* | 99.9* | 78.2* | 82.7* | 95.6*
CCN1/C(=C\C=C(C(C)=O)C(C)=O)Sc2ccccc21 | 11.9 | -2.2 | -7.0 | 0.2 | 8.0 | -19.2 | x | x | x
O=C(CCCc1nc(-c2ccccc2Cl)no1)NC1CCCC1 | 64.3* | -1.1 | -1.9 | 0.7 | 74.4* | 61.8 | 78.0* | 60.0 | 56.1 | Gli antag conf=57.2*;Gli cytotox=-1.3;Wnt3a counter=93.0*
O=C(CCCN1C(=O)S/C(=C\c2ccccc2)C1=O)NNC(=O)c1ccccc1O | 35.7 | 8.4 | -2.2 | -2.1 | 67.4* | 50.1 | 50.0* | 60.2 | 53.2
O=C(CCCN1C(=O)S/C(=C\C=C\c2ccccc2)C1=O)Nc1ccc(C(=O)O)cc1 | -21.9 | 0.7 | -6.3 | -8.5 | 48.2* | 54.4 | 53.2* | 8.0 | 58.0

Screening data as filed in PubChem.
